# According to article PMC6733264 (ACS chemical biology, 2019):
# Square brackets hold non-standard residues; d marks the D form. Ends that are not written are not given here. PEG = not defined here
# Assays:
# [1] = biological target: full-length (FL) BRAF^G469A (Homo sapiens, UniProt P15056, G469A); assay: ELISA kinase assay of purified full-length BRAF, probing phosphorylated MEK; format: biochemical
# full-length (FL) BRAF^WT = full-length (FL) BRAF^WT (Homo sapiens, UniProt P15056); assay: as above; format: biochemical
# Chain of full-length (FL) BRAF^WT (P15056 whole entry): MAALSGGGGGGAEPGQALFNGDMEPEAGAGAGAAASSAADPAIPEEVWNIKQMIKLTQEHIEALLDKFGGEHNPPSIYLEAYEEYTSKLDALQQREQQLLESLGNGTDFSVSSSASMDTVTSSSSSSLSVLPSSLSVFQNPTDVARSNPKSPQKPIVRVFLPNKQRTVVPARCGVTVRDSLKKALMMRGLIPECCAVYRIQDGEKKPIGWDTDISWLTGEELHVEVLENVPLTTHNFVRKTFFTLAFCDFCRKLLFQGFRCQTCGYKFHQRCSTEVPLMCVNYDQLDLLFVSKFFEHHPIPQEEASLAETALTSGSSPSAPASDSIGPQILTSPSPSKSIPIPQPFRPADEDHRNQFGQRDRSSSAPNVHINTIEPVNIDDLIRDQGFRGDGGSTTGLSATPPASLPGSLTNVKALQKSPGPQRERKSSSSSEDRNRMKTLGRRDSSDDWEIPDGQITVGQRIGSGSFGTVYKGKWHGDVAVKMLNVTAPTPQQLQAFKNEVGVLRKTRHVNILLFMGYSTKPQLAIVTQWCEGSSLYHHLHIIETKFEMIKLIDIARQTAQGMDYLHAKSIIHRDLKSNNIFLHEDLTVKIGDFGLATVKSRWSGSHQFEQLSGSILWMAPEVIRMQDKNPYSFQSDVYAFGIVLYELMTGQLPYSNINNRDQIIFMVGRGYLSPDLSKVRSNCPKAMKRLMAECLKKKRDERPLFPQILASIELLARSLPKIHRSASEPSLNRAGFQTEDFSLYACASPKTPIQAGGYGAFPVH
# [2] = tested on: HEK293 cells transiently transfected with BRAF^G469A; assay: Immunoblot of MAPK signaling in transiently transfected HEK293 cells; format: cell-based, human; details: for BRAF activity (phospho-MEK1/2): 0, 10, 25, 50, 75, 100 μM for 4 hr, 48 hr post-transfection
# [3] = tested on: HEK293 cells transiently transfected with BRAF^WT; assay: as above; format: cell-based, human; details: for BRAF activity (phospho-MEK1/2): 0, 10, 25, 50, 75, 100 μM for 4 hr, 48 hr post-transfection
# [4] = tested on: p61 BRAF^V600E in HEK293 cells; assay: Immunoblot of HEK293 cells transfected with p61-BRAF^V600E; format: cell-based, human; details: increasing concentrations, 4 hr
# In short: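 HEK293 cells were transiently transfected with 6X-His/FLAG-tagged p61-BRAF V600E in pcDNA4/TO. p61 is an aberrantly spliced BRAF of about 61 kDa. Cells were exposed to increasing concentrations of the TAT-tagged test peptide for 4 hr, then lysates were immunoblotted.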
# HCT116 cells = assay: WST cell viability assay; format: cell-based, human; details: concentrations up to 100 μM, 48 hr
# HCT-15 cells = assay: WST cell viability assay; format: cell-based, human; details: concentrations up to 100 μM, 48 hr
# Chain of full-length (FL) BRAF^G469A (P15056 whole entry G469A): as the sequence (P15056 whole entry) above, with G469A counted along it
compound,measurement,setting,value
THHVNILLFM [R/H-braftide],IC50,[1],625 to 3340 nM
same,IC50,full-length (FL) BRAF^WT,2490 to 4980 nM
TAT-braftide (GRKKRRQRRRPQ[PEG]TRHVNILLFM; reading uncertain; also: PEG linker between TAT and braftide),BRAF activity (phospho-MEK1/2),[2],significantly reduced the activity of BRAF in a dose-dependent manner
same,protein levels of overexpressed BRAF and endogenous MEK1,[2]; 0-100 μM for 4 hr,markedly decreased in a dose-dependent manner
same,BRAF activity (phospho-MEK1/2),[3]; immunoblot,significantly reduced the activity of BRAF in a dose-dependent manner
same,protein levels of overexpressed BRAF and endogenous MEK1,"[3]; 0-100 μM for 4 hr, immunoblot",markedly decreased in a dose-dependent manner
same,paradoxical effect caused by lower doses of dabrafenib,"[3]; pre-treatment with 75 μM for 2 h, then dabrafenib 1 hr",abrogated the paradoxical effect
same,pMEK and pERK levels,[4],decrease in both pMEK and pERK levels
"CC(C)(C)c1nc(-c2cccc(NS(=O)(=O)c3c(F)cccc3F)c2F)c(-c2ccnc(N)n2)s1 [dabrafenib, reference compound]",concentration at which dabrafenib alone acts as an inhibitor of MAPK signaling,"[3]; 0-10 μM for 1 hr, activates MAPK signaling at lower concentrations",above 10 μM
"GRKKRRQRRRPQ [TAT peptide, reference compound]",BRAF activity (phospho-MEK1/2),[2],no inhibition effect was observed
same,BRAF activity (phospho-MEK1/2),[3]; immunoblot,no inhibition effect was observed
same,cell death,HCT116 cells,no cell death was observed
same,cell death,HCT-15 cells,no cell death was observed
